Consider eight molecules from ChEMBL document CHEMBL1124756, “The discovery of potent nonpeptide angiotensin II receptor antagonists: a new class of potent antihypertensives” (J Med Chem, 1990).

The assay concerns the target T1, Angiotensin II receptor (Rattus norvegicus, UniProt P29089+P25095+P35351).
T1 sequence (P29089 whole entry): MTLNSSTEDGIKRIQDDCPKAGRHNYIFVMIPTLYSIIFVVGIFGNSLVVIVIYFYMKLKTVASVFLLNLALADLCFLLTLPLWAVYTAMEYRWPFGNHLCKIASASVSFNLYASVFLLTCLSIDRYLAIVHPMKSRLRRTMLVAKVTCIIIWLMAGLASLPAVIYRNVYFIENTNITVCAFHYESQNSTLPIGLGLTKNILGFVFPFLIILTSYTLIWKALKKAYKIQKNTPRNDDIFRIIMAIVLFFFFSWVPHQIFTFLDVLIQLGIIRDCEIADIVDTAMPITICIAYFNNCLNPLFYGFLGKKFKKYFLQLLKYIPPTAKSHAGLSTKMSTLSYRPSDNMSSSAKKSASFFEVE
T1 sequence (P25095 whole entry): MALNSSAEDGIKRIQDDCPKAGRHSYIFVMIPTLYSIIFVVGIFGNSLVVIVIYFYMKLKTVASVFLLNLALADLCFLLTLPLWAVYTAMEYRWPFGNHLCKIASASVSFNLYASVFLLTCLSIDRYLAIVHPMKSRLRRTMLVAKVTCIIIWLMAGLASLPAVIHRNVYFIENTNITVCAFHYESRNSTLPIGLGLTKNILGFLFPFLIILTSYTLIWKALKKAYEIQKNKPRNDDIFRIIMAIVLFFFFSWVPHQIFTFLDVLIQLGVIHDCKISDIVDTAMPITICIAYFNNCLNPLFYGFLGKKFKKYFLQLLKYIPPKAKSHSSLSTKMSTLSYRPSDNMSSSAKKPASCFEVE
T1 sequence (P35351 whole entry): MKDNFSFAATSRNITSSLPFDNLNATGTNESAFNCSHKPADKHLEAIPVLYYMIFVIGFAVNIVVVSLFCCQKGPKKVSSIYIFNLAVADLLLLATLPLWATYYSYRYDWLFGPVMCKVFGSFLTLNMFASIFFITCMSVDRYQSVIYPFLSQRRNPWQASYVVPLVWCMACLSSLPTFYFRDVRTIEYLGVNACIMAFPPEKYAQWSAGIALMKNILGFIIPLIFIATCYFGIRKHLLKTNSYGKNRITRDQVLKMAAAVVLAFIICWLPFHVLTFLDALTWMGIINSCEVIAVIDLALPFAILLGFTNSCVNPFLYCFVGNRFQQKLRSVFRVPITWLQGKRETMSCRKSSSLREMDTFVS
Kind of assay: Inhibitory concentration that gave 50 percent displacement of specific binding of [3H]AII (2 nM) to Angiotensin ll receptor. The format is protein assay. The essentials: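 Rat adrenal cortical microsomes from male Sprague–Dawley rats, resuspended in 50 mM Tris pH 7.2, 5 mM MgCl2, 0.25% BSA. Membranes (0.02–0.03 mg protein) incubated with [3H]AII 2 nM plus varying inhibitor concentrations, 60 min at 25 °C with shaking. Glass-fiber filtration, scintillation counting, duplicates. Nonspecific binding defined with 1 μM unlabeled AII. IC50 taken from linear portion of displacement curve.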
Usually IC50 stands for the point on the concentration scale where inhibition reaches its midpoint. The molecule `Cc1nccn1Cc1ccc(NC(=O)c2ccccc2C(=O)O)cc1` returned an IC50 of 100 µM.

As for `CCCc1nccn1Cc1ccc(NC(=O)c2ccccc2C(=O)O)cc1`, the IC50 was 3.7 µM. With `CCCCCc1nccn1Cc1ccc(NC(=O)c2ccccc2C(=O)O)cc1`, the IC50 worked out at 0.24 µM. The same measure for `O=C(O)c1ccccc1C(=O)Nc1ccc(Cn2ccnc2CC2CCCCC2)cc1`: 2.8 µM. Regarding `CC(C)c1nccn1Cc1ccc(NC(=O)c2ccccc2C(=O)O)cc1`, the IC50 is 12 µM. As for `O=C(O)c1ccccc1C(=O)Nc1ccc(Cn2cncc2CO)cc1`, the IC50 is greater than 100 µM. In turn, `COc1ccc(Cc2nccn2Cc2ccc(NC(=O)c3ccccc3C(=O)O)cc2)cc1` gave an IC50 of 2.5 µM.

On to `O=C(O)c1ccccc1C(=O)Nc1ccc(Cn2ccnc2)cc1`, for which the IC50 is 100 µM.
